The nature of data set [1]: Retention time of the compound by HPLC analysis. Format: physicochemical. Summed up:
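Analytical reverse-phase HPLC on a peptide C18 column with a 5–45% acetonitrile gradient over 30 min. Identity was confirmed by ESI-MS mass.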

The target in another data set is T1, Apelin receptor (Homo sapiens, UniProt P35414).
T1 sequence (P35414 whole entry): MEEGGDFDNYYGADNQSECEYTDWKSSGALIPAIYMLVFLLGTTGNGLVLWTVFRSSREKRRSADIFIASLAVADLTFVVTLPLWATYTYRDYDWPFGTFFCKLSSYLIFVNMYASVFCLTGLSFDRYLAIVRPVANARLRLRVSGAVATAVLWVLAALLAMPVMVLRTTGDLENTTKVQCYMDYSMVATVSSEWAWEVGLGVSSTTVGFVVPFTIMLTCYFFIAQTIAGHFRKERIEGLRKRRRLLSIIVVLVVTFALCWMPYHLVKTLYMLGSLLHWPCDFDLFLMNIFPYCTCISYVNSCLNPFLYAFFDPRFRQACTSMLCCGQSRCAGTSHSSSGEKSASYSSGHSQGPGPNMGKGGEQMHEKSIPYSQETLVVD
Briefly: Agonist activity at APJ receptor (unknown origin) expressed in CHO cells co-expressing with Calphaq16 assessed as calcium mobilization. It counts as functional, cell-based. To be noted: for pEC50: read-out: EC50; for EC50: read-out: pEC50 (converted).

Data set [2] is described as follows: Half life in rat plasma at pH 7.4 by LC-MS/MS analysis. It counts as ADME, cell-free. Summed up: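 Peptide incubated in rat plasma adjusted to pH 7.4 at 37 °C, with DMSO kept below 2.5%. Reactions were stopped with acetonitrile at 0, 2, 5, 15, 30 and 60 min and clarified by centrifugation. Parent remaining was quantified by UPLC-MS/MS using MRM.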
The subject of data set [3] is Plasma. In words: Drug metabolism in rat plasma assessed as Ac-R-P-Nle-L-A after 15 to 25 mins by ESI-MS analysis. It counts as ADME, cell-free. Summed up:
(§1)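 Peptide incubated in rat serum, with aliquots taken over a time course. Samples were run on reverse-phase capillary C18 nano-LC, with mobile phase B rising linearly from 10% to 60% over 55 min at 450 nl/min. Detection was positive-ion nano-ESI Orbitrap MS in data-dependent mode (1 FTMS plus 3 IT-MS/MS cycles, resolution 7500). Fragments were assigned from [M+H]+ masses using peptide ladder predictions.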

Data set [4] has as its system Plasma. In words: Drug metabolism in rat plasma assessed as Ac-R-P-Nle after 15 to 25 mins by ESI-MS analysis. It counts as ADME, cell-free. A digest of the protocol:
as §1

pEC50: −log10 of the molar value. Structures can show the parent of a compound that is named as a salt. Square brackets hold non-standard residues; d marks the D form. Peptide text beside a SMILES is read from it. * marks the point of attachment. hPhe = N[C@@H](CCc1ccccc1)C(=O)O; Nle = CCCC[C@H](N)C(=O)O; Aoc = NCCCCCCCC(=O)O; Tfa = O=C(C(F)(F)F)*

In data set [1], `CSCC[C@H](NC(=O)[C@@H]1CCCN1C(=O)CNC(=O)[C@H](CCCCN)NC(=O)[C@H](Cc1cnc[nH]1)NC(=O)[C@H](CO)NC(=O)[C@H](CC(C)C)NC(=O)[C@H](CCCNC(=N)N)NC(=O)[C@@H]1CCCN1C(=O)[C@H](CCCNC(=N)N)NC(=O)[C@@H]1CCC(=O)N1)C(=O)N1CCC[C@H]1C(=O)N[C@@H](Cc1ccccc1)C(=O)O` registered a Retention_time of 17.44 min. What is called pEC50 is the negative decadic logarithm of the EC50, by convention in mol/L. As for `CC(=O)N[C@@H](CCCNC(=N)N)C(=O)N1CCC[C@H]1C(=O)N[C@@H](CCCCN)C(=O)N[C@@H](CC(C)C)C(=O)N[C@@H](C)C(=O)N[C@@H](C)C(=O)N[C@@H](CCCCN)C(=O)NCC(=O)N1CCC[C@@H]1C(=O)N[C@@H](CC(C)C)C(N)=O`, in data set [1], the Retention_time is given as 13.25 min. Besides, on Apelin receptor (cho), the negative logarithm of the EC50 (pEC50) is 8.77. As for `CC(=O)N[C@@H](CCCCNC(=O)C(F)(F)F)C(=O)N1CCC[C@H]1C(=O)N[C@@H](CCCNC(=N)N)C(=O)N[C@@H](CC(C)C)C(=O)N[C@@H](C)C(=O)N[C@@H](C)C(=O)N[C@@H](CCCCN)C(=O)NCC(=O)N1CCC[C@H]1C(=O)N[C@@H](CC(C)C)C(N)=O` (Ac-K(Tfa)PRLAAKGPL-NH2), in data set [1], the Retention_time is recorded as 17.23 min. For the same compound, the pEC50 at Apelin receptor was less than 5.52.

In turn, `CCCC[C@H](NC(=O)[C@H](C)NC(=O)[C@H](C)NC(=O)[C@H](CC(C)C)NC(=O)[C@H](CCCCN)NC(=O)[C@@H]1CCCN1C(=O)[C@H](CCCNC(=N)N)NC(C)=O)C(=O)NCC(=O)N1CCC[C@H]1C(=O)N[C@@H](CC(C)C)C(N)=O` (Ac-RPKLAA[Nle]GPL-NH2) showed a Retention_time in data set [1] of 17.64 min. In addition, the pEC50 on Apelin receptor was 8.66.

In data set [1], `CC(=O)N[C@@H](CCCNC(=N)N)C(=O)N1CCC[C@H]1C(=O)NCCCCCCCC(=O)N[C@@H](CC(C)C)C(=O)N[C@@H](C)C(=O)N[C@@H](C)C(=O)N[C@@H](C)C(=O)NCC(=O)N1CCC[C@H]1C(=O)N[C@@H](CC(C)C)C(N)=O` (Ac-RP[Aoc]LAAAGPL-NH2) yielded a Retention_time of 22 min. The pEC50 at Apelin receptor is less than 5.52. For the compound `CCCC[C@H](NC(=O)[C@@H]1CCCN1C(=O)[C@H](CCCNC(=N)N)NC(C)=O)C(=O)N[C@@H](CC(C)C)C(=O)N[C@@H](C)C(=O)N[C@@H](C)C(=O)N[C@@H](CCCCN)C(=O)NCC(=O)N1CCC[C@H]1C(=O)N[C@@H](CC(C)C)C(N)=O` (Ac-RP[Nle]LAAKGPL-NH2), the Retention_time in data set [1] turned out to be 16.64 min. Also, the pEC50 at Apelin receptor was 8.49.

Broadly, the half-life is how long it takes for the measured level to halve. In data set [2], `CCCC[C@H](NC(=O)[C@H](C)NC(=O)[C@H](C)NC(=O)[C@H](CC(C)C)NC(=O)[C@H](CCCC)NC(=O)[C@@H]1CCCN1C(=O)[C@H](CCCNC(=N)N)NC(C)=O)C(=O)NCC(=O)N1CCC[C@H]1C(=O)N[C@@H](CC(C)C)C(N)=O` (Ac-RP[Nle]LAA[Nle]GPL-NH2) had a half-life of 2 min. Also, the Drug metabolism entry with Plasma [3] and with Plasma [4] was “metabolite_detected” in each case. The Retention_time in data set [1] is recorded as 16.79 min. Also, the pEC50 at Apelin receptor is 7.48. For the compound `CCCC[C@H](NC(=O)[C@@H]1CCCN1C(=O)[C@H](CCCNC(=N)N)NC(C)=O)C(=O)NCCCCCCCC(=O)N[C@@H](C)C(=O)N[C@@H](C)C(=O)N[C@@H](CCCCN)C(=O)NCC(=O)N1CCC[C@H]1C(=O)N[C@@H](CC(C)C)C(N)=O` (Ac-RP[Nle][Aoc]AAKGPL-NH2), the Retention_time in data set [1] worked out at 19.43 min. Further, the pEC50 at Apelin receptor was 6.27.

The compound `CCCC[C@H](NC(=O)[C@@H]1CCCN1C(=O)[C@H](CCCNC(=N)N)NC(C)=O)C(=O)N[C@@H](CCc1ccccc1)C(=O)N[C@@H](C)C(=O)N[C@@H](C)C(=O)N[C@@H](CCCCN)C(=O)NCC(=O)N1CCC[C@H]1C(=O)N[C@@H](CC(C)C)C(N)=O` (Ac-RP[Nle][hPhe]AAKGPL-NH2) gave a Retention_time in data set [1] of 18.37 min. Also, on Apelin receptor, the pEC50 was 7.14. Taken in the same sequence, the figures for Ac-APRLSHKGPL-NH2 were 13.2 min and 5.86. Ac-KGPMPF-OH: at Apelin receptor, the EC50 is greater than 31600 nM. In data set [1], Ac-KPRLAAKGPL-NH2 yielded a Retention_time of 13.08 min. The pEC50 at Apelin receptor is 6.31. Regarding Ac-LSHKGPMPF-OH, on Apelin receptor, the EC50 was greater than 31600 nM. As to Ac-RARLAAKGPL-NH2, the Retention_time in data set [1] worked out at 13.23 min. In addition, the negative-log EC50 (pEC50) at Apelin receptor was 7.51. The like results for Ac-RPALAAKGPL-NH2 were, in that order, 14.15 min and 8.05. Taken in the same sequence, the figures for Ac-RPKFAAKGPL-NH2 were 13.91 min and 7.36. Taken in the same sequence, the figures for Ac-RPRAAAKGPL-NH2 were 11.33 min and 6.03. As to Ac-RPRLAAAGPL-NH2, the Retention_time in data set [1] is given as 14.93 min. In addition, the pEC50 on Apelin receptor is 6.20. The like results for Ac-RPRLAAKGAL-NH2 were, in that order, 12.37 min and 6.63. The like results for Ac-RPRLAAKGPL-NH2 were, in that order, 13.64 min and 8.96. The compound Ac-RPRLSHKGPF-NH2 registered a Retention_time in data set [1] of 13.43 min. In addition, the pEC50 at Apelin receptor is 8.33. The like results for Ac-RPRLSHKGPL-NH2 were, in that order, 12.43 min and 8.72.

For Ac-RPRLSHKGPM-NH2, in data set [1], the Retention_time amounted to 11.47 min. The pEC50 on Apelin receptor is 8.36.

In data set [1], Ac-RPRLSHKGPV-NH2 had a Retention_time of 10.84 min. Further, the pEC50 at Apelin receptor was 6.16. H-QRPRLS-NH2 returned a Retention_time in data set [1] of 15.93 min. The pEC50 at Apelin receptor is less than 5.52. The like results for H-QRPRLSH-NH2 were, in that order, 13.49 min and less than 5.52. The like results for H-QRPRLSHK-NH2 were, in that order, 12.94 min and less than 5.52. For H-QRPRLSHKG-NH2, at Apelin receptor, the pEC50 is less than 5.52. In the case of H-QRPRLSHKGP-NH2, the pEC50 at Apelin receptor was 5.63.

These data come from ChEMBL document CHEMBL3259718, “Identifying structural determinants of potency for analogs of apelin-13: integration of C-terminal truncation with structure-activity” (Bioorg Med Chem, 2014).
